Assay outcomes deposited in PubChem BioAssay by several laboratories.
Shown are actives, neighbours in structure and some others; about 1.3% of the full set was active somewhere.
Dynein transport = blocks dynein driven cargo transport along microtubules | 3617.4 mouse cells, GR-EGFP nuclear translocation imaging; test concentration mostly 20 µM; stimulated with dexamethasone, 1 µM; active compounds read low | z-score, hits read low | 0.47% of 220,000 active | AID 1381;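 active means plate z-score of nuclear minus cytoplasmic receptor signal below a set negative limit, without overly bright fluorescence or cell loss, cut at about -3.5 in these data, passing the limit was not always enough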;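 further: z-score of nuclear minus cytoplasmic ring GR-EGFP intensity difference per well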
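Buffer or medium: Induction medium lacking tetracycline, stripped serum | Also added: Dexamethasone agonist, 1.0 µM final, for 30 min | Timing: 48 h induction, 1 h compound, 30 min dex at 37 °C | Detection: Formaldehyde fixation, Hoechst nuclear stain, 10x automated fluorescence imaging | Measure: Nuclear versus cytoplasmic GR-EGFP signal, averaged per well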
S1P4 agonist = human S1P4 receptor agonism. O95977. S1P4-expressing cell line, agonist reporter assay. activation, % at 4.98 µM. 0.35% of 220,000 active. AID 1509; in the data active means activation above about 11%
Target sequence (O95977 whole entry, looked up): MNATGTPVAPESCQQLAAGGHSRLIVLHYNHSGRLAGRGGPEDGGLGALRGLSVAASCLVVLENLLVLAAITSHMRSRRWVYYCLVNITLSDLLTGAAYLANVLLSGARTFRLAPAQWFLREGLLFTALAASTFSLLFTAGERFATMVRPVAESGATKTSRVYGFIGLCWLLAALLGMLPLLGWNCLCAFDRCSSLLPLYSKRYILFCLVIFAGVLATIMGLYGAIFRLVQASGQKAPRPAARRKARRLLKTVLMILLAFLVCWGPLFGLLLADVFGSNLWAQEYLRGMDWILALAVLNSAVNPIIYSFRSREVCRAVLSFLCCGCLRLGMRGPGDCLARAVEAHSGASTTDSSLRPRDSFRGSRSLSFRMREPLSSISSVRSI
Hsp70 act = Hsp70 transcriptional activation, primary screen; HeLa Hsp70 promoter luciferase reporter, luminescence; scaled: vehicle 0, proteasome-inhibitor control 100%; activation, % at 10 µM; 0.04% of 200,000 active; AID 1203;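 active means activation above the mean across all tested compounds plus 3 SD, cutoff set per campaign, cut at about 5.5% in these data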
MDM2 E3 inh = inhibitors of human Mdm2 E3 ubiquitin ligase. cell-based MDM2 ubiquitination luciferase reporter, 2 h; 0 = plate control, 100 = twice control, blank-subtracted. signal enhancement, % at 5 µM. 0.11% of 210,000 active. Q00987;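 active means signal enhancement of 30% or more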;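 further: luminescence tracks abundance of the self-degrading MDM2-luciferase fusion protein; higher signal means inhibition of MDM2 E3 ligase activity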
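test system = mammalian cells stably expressing self-ubiquitinating, self-degrading MDM2 E3–luciferase fusion | quantity = 2000 cells/well | incubation = cell settling 4 h, compound treatment 2 h, both 37 °C | signal = luminescence with SteadyLite reagent, 15 min at room temperature | evaluation = % enhancement relative to plate controls after blank subtraction | benchmarks = plate controls and plate blanks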
S1P4 antagonist = antagonists of human S1P4 receptor. inhibition, % at 4.98 µM. S1P4-expressing cells, antagonist mode, reporter read-out. O95977. 0.26% of 220,000 active; in the data active means inhibition above about 29%
S1P3 antag-1 = blocks the human S1P3 receptor; Q99500; CHO S1P3 NFAT-BLA reporter, FRET fluorescence, antagonist mode; inhibition, % at 4.98 µM; AID 485; 0.27% of 170,000 active;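 active means inhibition above the plate cutoff, the mean inhibition of test wells on that plate plus 3 SD, cut at about 28% in these data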;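 further: cells challenged with S1P at its EC80 of 0.8 µM; blue over green emission ratio from cleaved BLA substrate after 4 h stimulation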
Target sequence (Q99500 whole entry, looked up): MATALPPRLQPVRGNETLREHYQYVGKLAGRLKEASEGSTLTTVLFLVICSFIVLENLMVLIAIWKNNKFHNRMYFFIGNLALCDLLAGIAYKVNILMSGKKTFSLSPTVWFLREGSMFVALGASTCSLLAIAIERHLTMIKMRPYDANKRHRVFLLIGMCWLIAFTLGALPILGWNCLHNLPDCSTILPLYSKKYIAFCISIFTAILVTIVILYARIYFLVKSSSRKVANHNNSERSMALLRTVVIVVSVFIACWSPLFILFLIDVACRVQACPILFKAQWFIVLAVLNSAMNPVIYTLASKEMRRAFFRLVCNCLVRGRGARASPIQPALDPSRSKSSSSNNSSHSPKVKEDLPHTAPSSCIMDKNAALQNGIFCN
S1P3 antag-2 = human S1P3 receptor antagonism, confirmation. AID 1429. 30% of 240 active. shares compounds with S1P3 antag-1. inhibition, % at 4.98 µM. CHO S1P3 NFAT-BLA reporter, FRET, antagonist mode;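 active means inhibition above the hit threshold that was computed for the earlier primary screen, cut at about 30% in these data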
Dynein inh conf = dynein cargo transport inhibition, confirmation | AID 463116 | 69% of 1,000 active | shares compounds with Dynein transport | calls only at 20 µM | 3617.4 GR-EGFP nuclear translocation imaging, dexamethasone-induced;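 active means inhibition of receptor movement into the nucleus at or above a set limit in both runs, with normal cell brightness and cell count; inconclusive means limit reached in only one run, brightness and count normal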;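 further: dexamethasone at 1 µM final in well for 30 min; nuclear minus cytoplasmic GR-EGFP mean intensity difference in channel 2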
S1P4 antag conf = confirmation of human S1P4 receptor antagonists. shares compounds with S1P4 antagonist. S1P4-expressing cell line, antagonist mode, reporter read-out. inhibition, % at 4.98 µM. 71% of 520 active. AID 1524; in the data active means inhibition above about 30%
S1P1 antag = human S1P1 antagonism as S1P4 antagonist counter-screen | 37% of 520 active | shares compounds with S1P4 antagonist | cell-based S1P1 antagonist counterscreen, inhibition | inhibition, % at 4.98 µM | AID 1564; in the data active means inhibition above about 40%;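 further: receptor stimulated with S1P near its EC80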
Large screens that a line does not name were inactive (follow-up assays come after a bar, where shown).

CC(C)c1ccc(N2C(=O)NC(=O)/C(=C\C=C\c3ccco3)C2=O)cc1	Dynein transport -3.91 | Dynein inh conf active
O=C1NC(=O)N(Cc2ccc(F)cc2)C(=O)/C1=C\c1ccc([N+](=O)[O-])s1	Dynein transport -5.03 (no result: Hsp70 act)
CCOP(=O)(OCC)c1ccc(O)cc1	none
COc1ccc(CCn2c(O)c(C=NCCCN(C)C)c(=O)[nH]c2=O)cc1OC	none
COc1ccccc1N1CCN(Cc2cnc(-c3ccccc3)[nH]2)CC1	none (no result: Hsp70 act)
CC(C)[C@H]1C(=O)O[C@H](C(C)C)C(=O)N(C)[C@@H](C(C)C)C(=O)O[C@H](C(C)C)C(=O)N(C)[C@@H](C(C)C)C(=O)O[C@H](C(C)C)C(=O)N1C	S1P3 antag-1 70.4 | S1P3 antag-2 75.0
C=C1C(=O)O[C@@H]2C[C@@H](C)[C@@H]3C=CC(=O)[C@@]3(C)[C@@H](O)[C@H]12	Dynein transport -3.63, MDM2 E3 inh 53.0 (no result: S1P4 agonist, Hsp70 act, S1P4 antagonist, S1P3 antag-1)
C=CCn1c(O)c(C(CC)=Nc2ccc(N(CC)CC)cc2)c(=O)[nH]c1=O	none
Cc1ccc(/C=C2\C(=O)NC(=S)N(c3ccc(F)cc3)C2=O)s1	none
Cc1ccc(Cn2cc(C=O)c(-c3ccc(C)cc3)n2)cc1	none
CCC1(C)OC(c2ccccc2)=C/C(=C/C=C2C(=O)NC(=O)NC2=O)O1 (stereo unspecified)	none
NC(=S)c1cn(C2OC(CO)C(O)C2O)c2ncnc(N)c12 (stereo unspecified)	S1P4 antagonist 100.2, S1P3 antag-1 86.0 (no result: Hsp70 act) | S1P3 antag-2 105.1 | S1P4 antag conf 112.2 | S1P1 antag 93.7
Nc1cc(Cl)c2nonc2c1[N+](=O)[O-]	Dynein transport -4.19
CN(C)CCN=Cc1c(O)n(-c2cccc3ccccc23)c(=O)[nH]c1=O	none
C[N+]1(CC(COCc2ccccc2)OC(=O)Cc2ccccc2)CCOCC1 (stereo unspecified)	none
COc1cc(/C=C2/C(=O)NC(=O)N(c3ccccc3)C2=O)ccc1O	none
CN1CCN(c2ncc(C=O)s2)CC1	none
CCOC(=O)c1c(-n2c(C)cc(C=C3C(=O)NC(=S)NC3=O)c2C)sc2c1CCCC2	Dynein transport -4.56 (no result: S1P3 antag-1) | Dynein inh conf active
CCCn1nc2ccccc2c1P(=O)(N1CCOCC1)N1CCOCC1	S1P3 antag-1 106.2
COc1cc(/C=C/[N+](=O)[O-])ccc1O	Dynein transport -5.67 (no result: MDM2 E3 inh) | Dynein inh conf active
COc1ccc(CN2C(=O)NC(=O)/C(=C\c3ccco3)C2=O)cc1	none
O=C(c1ccc(F)cc1)C(Cc1ccccc1)N1CCCCC1 (stereo unspecified)	none
C[N+]12CCC(CC1)C(C#N)(N1CCOCC1)C2 (stereo unspecified)	none
N#CC(C#N)=NNc1ccc(-n2ccc(C(F)(F)F)n2)cc1	S1P3 antag-1 44.0 (no result: Hsp70 act) | S1P3 antag-2 45.1
COc1ccc(/C=C2/C(=O)NC(=S)N(C3CC3)C2=O)cc1CN1C(=O)c2ccccc2C1=O	Dynein transport -3.61
COc1cc2c(cc1OC)[C@@H]1C(=O)c3ccc4c(c3O[C@@H]1CO2)C[C@H](C(C)C)O4	S1P3 antag-1 38.4 (no result: Hsp70 act) | S1P3 antag-2 35.6
COc1ccc(/C=C2/C(=O)NC(=O)N(c3ccccc3)C2=O)cc1CN1C(=O)c2ccccc2C1=O	none (no result: Hsp70 act, MDM2 E3 inh)
Cc1nn(Cc2ccccc2)c(Cl)c1C(=O)OCC(=O)N1CCCC1	none
O=C1NC(=O)N(Cc2ccccc2)C(=O)/C1=C/C=C/c1ccco1	Dynein transport -6.01 (no result: Hsp70 act) | Dynein inh conf active
O=C1C2CCN(CC2)C1Cc1ccc(OCc2ccccc2)cc1 (stereo unspecified)	none
CCOC(=O)c1c(-n2c(C)cc(/C=C3/C(=O)NC(=O)N(CC)C3=O)c2C)sc2c1CCCC2	none (no result: MDM2 E3 inh, S1P3 antag-1)
COc1ccc(N2C(=O)NC(=O)/C(=C\c3ccc([N+](=O)[O-])s3)C2=O)cc1	Dynein transport -7.15 | Dynein inh conf active
CC(C)n1c(O)c(C2c3cc(Cl)ccc3Oc3[nH]c(=O)n(C(C)C)c(=O)c32)c(=O)[nH]c1=O (stereo unspecified)	Dynein transport -5.32, S1P4 antagonist 35.2 (no result: Hsp70 act) | Dynein inh conf active
CC[C@@]1(O)C(=O)OCc2c1cc1n(c2=O)Cc2cc3ccccc3nc2-1	S1P3 antag-1 58.6 (no result: Hsp70 act) | S1P3 antag-2 69.8
CC(=O)c1c(O)n(-c2cccc(Cl)c2)c(=O)[nH]c1=O (tested in a mixture with another compound)	none (no result: Hsp70 act)
CC(=O)OC(C)(C)/C=C/C(=O)[C@](C)(O)[C@H]1[C@H](O)C[C@@]2(C)[C@@H]3CC=C4[C@H](C[C@H](O)C(=O)C4(C)C)[C@]3(C)C(=O)C[C@]12C	Dynein transport -3.66, S1P4 antagonist 67.3, S1P3 antag-1 73.8 (no result: MDM2 E3 inh) | S1P3 antag-2 90.2 | Dynein inh conf inconclusive
Cc1ccc(/C=C2\C(=O)NC(=S)N(c3ccccc3F)C2=O)s1	Dynein transport -3.67
CN(C)CCNC(=O)c1cccn(Cc2cc(C(F)(F)F)cc(C(F)(F)F)c2)c1=O	none
N/C(=N/[N+](=O)[O-])N1CCN(C(=O)c2ccc(Cl)cc2)CC1	none
O=C1NC(=O)N(Cc2ccc(F)cc2)C(=O)/C1=C\c1ccc(N2CCCC2)cc1	none (no result: Hsp70 act)
CCn1nc(-c2cccs2)nc2c(=O)n(C)c(=O)nc1-2	S1P3 antag-1 106.4 (no result: Dynein transport, S1P4 agonist, Hsp70 act, S1P4 antagonist)
CCN(CC)c1ccc(/C=C/[N+](=O)[O-])cc1	Dynein transport -4.24 | Dynein inh conf active
CC(C)=CCC12CN3CCN(CC(C3)C1=O)C2	none
CCc1ccc2nc(N3CCC(C(=O)N4CCC5(CC4)OCCO5)CC3)sc2c1	none
CCn1nc(/C=C/c2ccccc2)nc2c(=O)n(C)c(=O)nc1-2	S1P3 antag-1 74.5 | S1P3 antag-2 108.8
CN1CCN(C(=O)OC2c3nccnc3C(=O)N2c2ccc(Cl)cn2)CC1 (stereo unspecified)	S1P3 antag-1 110.4 (no result: MDM2 E3 inh)
O=C(CCCN1CCC2(CC1)C(=O)NCN2c1ccccc1)c1ccc(F)cc1	S1P3 antag-1 67.6 (no result: MDM2 E3 inh) | S1P3 antag-2 59.0
CCN1C(=O)C(=C/C=C/c2ccco2)C(=O)N(CC)C1=S	Dynein transport -4.48, MDM2 E3 inh 47.0 | Dynein inh conf active
